The values that follow come from ChEMBL document CHEMBL3120063, “Identification of chromomoric acid C-I as an Nrf2 activator in Chromolaena odorata” (J Nat Prod, 2014).

In data set [1] the target is T1, Nuclear factor erythroid 2-related factor 2 (Homo sapiens) (UniProt Q16236).
T1 sequence (whole entry): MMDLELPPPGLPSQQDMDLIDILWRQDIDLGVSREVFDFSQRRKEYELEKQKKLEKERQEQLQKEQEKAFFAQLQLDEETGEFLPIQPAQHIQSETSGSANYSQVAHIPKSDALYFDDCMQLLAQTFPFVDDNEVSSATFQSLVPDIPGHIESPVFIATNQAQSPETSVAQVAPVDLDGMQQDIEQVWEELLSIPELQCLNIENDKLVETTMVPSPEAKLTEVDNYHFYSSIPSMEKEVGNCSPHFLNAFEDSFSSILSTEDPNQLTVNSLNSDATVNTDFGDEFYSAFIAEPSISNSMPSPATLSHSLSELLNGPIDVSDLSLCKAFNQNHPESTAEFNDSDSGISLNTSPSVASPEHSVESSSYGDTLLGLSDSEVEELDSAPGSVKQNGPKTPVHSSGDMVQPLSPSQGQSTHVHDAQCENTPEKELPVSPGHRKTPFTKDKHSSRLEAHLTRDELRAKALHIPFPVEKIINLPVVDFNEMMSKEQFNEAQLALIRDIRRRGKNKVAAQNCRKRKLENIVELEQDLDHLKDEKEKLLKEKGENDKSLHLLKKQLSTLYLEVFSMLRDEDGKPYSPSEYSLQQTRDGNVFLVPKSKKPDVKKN
Kind of data set: Activation of Nrf2 (unknown origin) expressed in CHO-ARE luc cells at 10 to 30 uM after 18 hrs by luciferase reporter gene assay. Type of data set: cell-based. A digest of the protocol: (§1)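 CHO-ARE-Luc cells, kept in DMEM with 10% FCS, 2 mM glutamine and 4 μg/mL puromycin, were exposed to test agents for 18 h. 0.1% DMSO served as vehicle and 100 nM CDDO-IM as positive control. Luciferase was normalized to cell count (Cell Tracker Green CMFDA) and expressed as fold of DMSO control. Three independent experiments, means + SD. CD = concentration doubling the vehicle response.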
In general terms: In a reporter assay the amount or activity of a reporter protein is the signal.

The test system of another data set is HEK293. Kind of data set: Inhibition of NF-kappaB (unknown origin) expressed in HEK293 cells co-expressing luc gene at 30 uM after 30 mins by luciferase reporter gene assay. The conditions noted are these: Homo sapiens. The class given is cell-based. In a few lines:
(§2)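 HEK293/NF-κB-luc cells were stained 1 h with 2 μM Cell Tracker Green CMFDA, seeded at 4×10⁴ cells/well overnight, and pretreated 30 min with compound, 0.1% DMSO, or 5 μM parthenolide (positive control). They were then stimulated with 2 ng/mL TNF-α for 4 h and lysed; luminescence (NF-κB) and fluorescence (cell count) were read. n = 3.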

Data set [2] deals with T1, Nuclear factor erythroid 2-related factor 2 (Homo sapiens). Kind of data set: Activation of Nrf2 (unknown origin) expressed in CHO-ARE-Luc cells after 18 hrs by luciferase reporter gene assay. Type of data set: cell-based. In a few lines: as §1
Data set [3] has as its target T2, Nuclear factor erythroid 2-related factor 2 (Mus musculus) (UniProt Q60795).
T2 sequence (whole entry): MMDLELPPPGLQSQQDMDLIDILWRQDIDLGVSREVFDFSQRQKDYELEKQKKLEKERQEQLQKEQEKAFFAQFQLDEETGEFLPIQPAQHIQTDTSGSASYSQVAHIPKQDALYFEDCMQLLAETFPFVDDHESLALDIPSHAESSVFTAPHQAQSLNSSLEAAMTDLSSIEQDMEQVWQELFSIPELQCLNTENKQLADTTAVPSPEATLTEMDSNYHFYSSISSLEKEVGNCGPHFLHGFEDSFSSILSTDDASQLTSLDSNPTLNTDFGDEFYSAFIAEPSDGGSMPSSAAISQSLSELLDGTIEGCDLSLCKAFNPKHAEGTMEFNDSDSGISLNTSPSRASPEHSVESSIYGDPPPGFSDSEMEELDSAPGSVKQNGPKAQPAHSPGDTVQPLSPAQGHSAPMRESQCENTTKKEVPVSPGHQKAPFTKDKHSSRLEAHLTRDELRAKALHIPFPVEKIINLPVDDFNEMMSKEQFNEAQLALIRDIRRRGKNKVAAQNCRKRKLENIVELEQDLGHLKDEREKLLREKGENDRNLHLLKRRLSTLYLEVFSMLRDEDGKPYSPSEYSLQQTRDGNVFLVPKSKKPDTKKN
Kind of data set: Activation of Nrf2 in wild type mouse embryonic fibroblasts assessed as induction of HO-1expression after 18 hrs by immunoblotting analysis. A digest of the protocol: (§3)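 MEF (WT and isogenic Nrf2−/−) or VSMC were seeded at (3–4) × 10⁵ cells/well and treated next day with 0.1% DMSO or compound for 18 h. Total lysates were run on SDS-PAGE and immunoblotted for HO-1, with actin as loading control. HO-1/actin by densitometry relative to vehicle (set at 1). Three independent experiments.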
In general terms: In western blotting, separated proteins are transferred to a membrane and probed.

In data set [4] the target is T1, Nuclear factor erythroid 2-related factor 2 (Homo sapiens). Kind of data set: Activation of Nrf2 (unknown origin) expressed in CHO-ARE luc cells at 5.2 uM after 18 hrs by luciferase reporter gene assay relative to vehicle-treated control. Type of data set: cell-based. In a few lines: as §1
The target is the same in data set [5]. Kind of data set: Activation of Nrf2 (unknown origin) expressed in CHO-ARE-Luc cells after 18 hrs by luciferase reporter gene assay in presence of GSH. Type of data set: cell-based. A digest of the protocol:
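ARE-luciferase assay in CHO-ARE-Luc cells with the medium supplemented with 2 mM glutathione before compound addition. Luciferase read 18 h later, normalized to cell count and given as fold of 0.1% DMSO control. CDDO-IM 100 nM as positive control. Three independent experiments.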

Data set [6] is described as follows: Cytotoxicity against human VSMC at 2 to 5 uM after 48 hrs by LDH assay. In a few lines:
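Quiescent VSMC were treated with compound for 48 h. LDH release, measured with a nonradioactive CytoTox kit, was taken as readout of membrane integrity. Three independent experiments, 0.1% DMSO vehicle.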

Data set [7] deals with T2, Nuclear factor erythroid 2-related factor 2 (Mus musculus). Kind of data set: Activation of Nrf2 in mouse Nrf2 deficient embryonic fibroblasts assessed as induction of HO-1expression at 10 uM after 18 hrs by immunoblotting analysis. In a few lines: as §3
A short description of data set [8]: Inhibition of NF-kappaB (unknown origin) expressed in HEK293 cells co-expressing luc gene after 30 mins by luciferase reporter gene assay. Type of data set: cell-based. The conditions noted are these: Homo sapiens, HEK293, 0.5 h. A digest of the protocol:
as §2

Data set [9] has as its system VSMC. Kind of data set: Antiproliferative activity against human VSMC assessed as inhibition of PDGF-induced cell proliferation at 5 uM incubated for 30 mins prior to PDGF challenge measured after 48 hrs by resazurin-mediated fluorescence assay in presence of protoporphyrin 9. The class given is functional. A digest of the protocol:
(§4)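 Quiescent (serum-starved) VSMC were pretreated 30 min with 0.1% DMSO, compound, or 10 μM tin protoporphyrin IX (HO-1 inhibitor) as indicated, then stimulated 48 h with 20 ng/mL PDGF. After a PBS wash, cells were given 10 μg/mL resazurin in serum-free medium for 45 min; resorufin fluorescence read at ex 535/em 590 nm. Three independent experiments.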

Data set [10] deals with T1, Nuclear factor erythroid 2-related factor 2 (Homo sapiens). Kind of data set: Activation of Nrf2 (unknown origin) expressed in CHO-ARE luc cells at 10 uM after 18 hrs by luciferase reporter gene assay. Type of data set: cell-based. In a few lines:
as §1

Data set [11] has the same target. Kind of data set: Activation of Nrf2 in human VSMC assessed as induction of HO-1 expression at 3 uM after 18 hrs by immunoblotting analysis. In a few lines: as §3
Data set [12] has as its system VSMC. Kind of data set: Antiproliferative activity against human VSMC assessed as inhibition of PDGF-induced cell proliferation at 2 to 5 uM incubated for 30 mins prior to PDGF challenge measured after 48 hrs by resazurin-mediated fluorescence assay. The class given is functional. In a few lines:
as §4

Molecules are shown by their SMILES. Calls of active or inactive are those of the source. The rule behind the calls is not given here.

On to `O=c1c(O)c(-c2ccc(O)cc2)oc2cc(O)cc(O)c12`, for which the result in data set [1] was inactive. Same read-out and setting: under `COc1cc(O)c2c(=O)c(O)c(-c3ccc(OC)c(O)c3)oc2c1` stands “inactive”. Take `CC/C=C\CC1C(=O)C=C/C1=C\CCCCCCC(=O)O` (stereo not drawn): in the data set on HEK293, the inhibition result was “Active”. `COc1ccc(-c2cc(=O)c3c(O)c(OC)c(O)cc3o2)cc1`: the outcome in [1] was inactive.

With `CC/C=C\C[C@H]1C(=O)C=C[C@@H]1CCCCCCCC(=O)O`, the inhibition result with HEK293 was “Active”. In the case of `COc1ccc([C@@H]2CC(=O)c3c(cc(O)c(OC)c3O)O2)cc1O`, the outcome in data set [1] was inactive.

For the molecule `O=C1C[C@@H](c2ccc(O)cc2)Oc2cc(O)cc(O)c21`, in [1], the result was inactive. The same measure, in the same setting: next, `COc1ccc(-c2cc(=O)c3c(OC)c(OC)c(OC)cc3o2)cc1`: “inactive”; `COc1ccc(-c2oc3cc(O)cc(O)c3c(=O)c2O)cc1`: “inactive”.

Regarding `COc1cc(O)c2c(c1)O[C@H](c1ccc(O)cc1)[C@@H](O)C2=O`, in data set [1], the outcome was inactive.

With `COc1ccc([C@@H]2CC(=O)c3c(O)cc(O)cc3O2)cc1O`, in data set [1], the outcome was inactive. `CC/C=C\CC1C(=O)C=C/C1=C/CCCCCCC(=O)O` (stereo not drawn): in the data set with HEK293, the inhibition entry is “Active”.

For the molecule `CCCCC/C=C/C=C1/C(=O)C=C[C@@H]1C/C=C\CCCC(=O)O`, in data set [2], the Activity result was “Dose-dependent effect”. With `CC/C=C\C=C1/C(=O)C=C[C@@H]1CCCCCCCC(=O)O`, in the data set with HEK293, the inhibition result is “Active”. Turning to `COc1ccc(-c2cc(=O)c3c(O)cc(O)cc3o2)cc1`, the result in [1] was inactive. As for `COc1ccc(-c2oc3cc(O)c(OC)c(O)c3c(=O)c2O)cc1`, the outcome in data set [1] was inactive. Take `CC/C=C\C=C1\C(=O)C=C[C@@H]1CCCCCCCC(=O)O`: the Activity entry was “Dose-dependent effect” in data set [3] and “Non-toxic” in [6]. The molecule further gave a fold change (FC) in data set [4] of 2. Moreover, the result (in data set [5]; in the data set with VSMC [9]) was inactive. The outcome in data set [7], in [10] and in data set [11] was Active. The half-inhibitory concentration (IC50) (as a rule, the point on the concentration scale where inhibition reaches its midpoint) in data set [8] was found to be 6.9 µM. For the same molecule, in the data set with VSMC [12], the inhibition result was “Active”. Take `COc1ccc([C@@H]2CC(=O)c3c(cc(OC)c(OC)c3O)O2)cc1OC`: in [1], the result was inactive. `COc1ccc(-c2cc(=O)c3c(O)c(OC)c(OC)cc3o2)cc1`: the result in data set [1] was inactive.
